Data set [1] deals with T1, Beta-2 adrenergic receptor (Homo sapiens, UniProt P07550). Briefly: Agonist activity at human beta-2 adrenergic receptor expressed in CHO cells assessed as cAMP accumulation relative to R-(-)-isoproterenol. The format is functional, cell-based. Put shortly: (§1)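 cAMP accumulation measured in CHO cells expressing the cloned human receptor subtype. Potency given as pEC50; Emax is the fitted maximal response of the concentration-response, expressed as percent of the maximal response to R-(−)-isoproterenol. Values are from n ≥ 3 experiments unless noted (some n = 2), with standard deviation within 10%.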
Background: Changes in cAMP serve as a functional read-out for many G protein-coupled receptors.
Target sequence in this assay (P07550 whole entry, looked up): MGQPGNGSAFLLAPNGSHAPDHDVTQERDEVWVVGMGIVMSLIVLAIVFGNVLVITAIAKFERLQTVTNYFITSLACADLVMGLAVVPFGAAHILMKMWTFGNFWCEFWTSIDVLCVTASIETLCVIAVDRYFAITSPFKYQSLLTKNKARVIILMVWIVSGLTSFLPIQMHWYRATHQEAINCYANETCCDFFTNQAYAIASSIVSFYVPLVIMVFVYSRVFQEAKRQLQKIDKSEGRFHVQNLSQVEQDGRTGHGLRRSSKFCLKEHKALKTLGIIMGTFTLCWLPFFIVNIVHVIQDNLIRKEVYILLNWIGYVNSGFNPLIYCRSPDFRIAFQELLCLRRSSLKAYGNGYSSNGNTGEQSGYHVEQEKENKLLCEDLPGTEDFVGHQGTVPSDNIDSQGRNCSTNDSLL

For data set [2], the target named is T1, Beta-2 adrenergic receptor. Briefly: Agonist activity at human beta-2 adrenergic receptor expressed in CHO cells assessed as cAMP accumulation. It counts as functional, cell-based. An outline of the steps: as §1
Target sequence in this assay (P07550 whole entry): as the sequence (P07550 whole entry, looked up) above
Data set [3] addresses T2, Beta-1 adrenergic receptor (Homo sapiens, UniProt P08588). Briefly: Agonist activity at human beta-1 adrenergic receptor expressed in CHO cells assessed as cAMP accumulation relative to R-(-)-isoproterenol. It counts as functional, cell-based. Put shortly: as §1
Target sequence in this assay (P08588 whole entry, looked up): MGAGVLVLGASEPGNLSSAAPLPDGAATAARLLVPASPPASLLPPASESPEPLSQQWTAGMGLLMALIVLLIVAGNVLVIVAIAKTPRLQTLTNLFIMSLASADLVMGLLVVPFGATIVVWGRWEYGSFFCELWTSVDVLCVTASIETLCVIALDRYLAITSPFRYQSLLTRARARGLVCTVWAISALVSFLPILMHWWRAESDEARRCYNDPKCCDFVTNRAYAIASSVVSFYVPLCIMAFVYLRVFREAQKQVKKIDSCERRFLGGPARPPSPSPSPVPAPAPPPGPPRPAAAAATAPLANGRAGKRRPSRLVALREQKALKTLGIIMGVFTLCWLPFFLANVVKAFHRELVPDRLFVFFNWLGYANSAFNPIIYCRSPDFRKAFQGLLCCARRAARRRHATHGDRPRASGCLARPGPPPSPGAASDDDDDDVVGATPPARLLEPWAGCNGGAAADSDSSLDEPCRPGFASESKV
The target of data set [4] is T3, Beta-3 adrenergic receptor (Homo sapiens, UniProt P13945). Briefly: Agonist activity at human beta-3 adrenergic receptor expressed in CHO cells assessed as cAMP accumulation relative to R-(-)-isoproterenol. It counts as functional, cell-based. An outline of the steps:
as §1
Target sequence in this assay (P13945 whole entry, looked up): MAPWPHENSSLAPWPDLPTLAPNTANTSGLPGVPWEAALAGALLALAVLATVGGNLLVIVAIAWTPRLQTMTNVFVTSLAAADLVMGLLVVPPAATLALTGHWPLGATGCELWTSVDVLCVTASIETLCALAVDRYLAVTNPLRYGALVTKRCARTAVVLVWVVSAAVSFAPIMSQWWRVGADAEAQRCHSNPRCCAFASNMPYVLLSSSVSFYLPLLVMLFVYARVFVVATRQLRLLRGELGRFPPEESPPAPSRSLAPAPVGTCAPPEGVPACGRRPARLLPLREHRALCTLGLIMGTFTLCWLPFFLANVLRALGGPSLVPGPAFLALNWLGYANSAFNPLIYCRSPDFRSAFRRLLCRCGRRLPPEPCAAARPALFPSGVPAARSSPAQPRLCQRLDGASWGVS

A short description of data set [5]: Half life in dog at 0.2 mg/kg, iv. The settings on record: in vivo. Set-up: dose 0.2 mg/kg, route intravenous. It counts as ADME, organism-based, Canis lupus familiaris. An outline of the steps: (§2)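 Single intravenous dose of 0.2 mg/kg. Plasma drug levels measured by LC–MS/MS, and clearance and half-life derived from them.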
The nature of data set [6]: Plasma clearance in dog at 0.2 mg/kg, iv. It counts as ADME, organism-based, Canis lupus familiaris. Set-up: dose 0.2 mg/kg, route intravenous. An outline of the steps: as §2
Data set [7] is filed under the species Homo sapiens. Briefly: Selectivity ratio of pEC50 for human beta-3 adrenergic receptor over beta-1 adrenergic receptor. An outline of the steps:
(§3)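 Ratio of […]. pEC50 values come from cAMP accumulation in CHO cells expressing cloned human β1, β2 or β3 receptors.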

The target in data set [8] is T2, Beta-1 adrenergic receptor. Briefly: Agonist activity at human beta-1 adrenergic receptor expressed in CHO cells assessed as cAMP accumulation. The format is functional, cell-based. An outline of the steps: as §1
Target sequence in this assay (P08588 whole entry): as the sequence (P08588 whole entry, looked up) above
Data set [9] is filed under the species Homo sapiens. Briefly: Selectivity ratio of pEC50 for human beta3 adrenergic receptor over beta-2 adrenergic receptor. An outline of the steps:
as §3

Data set [10] deals with T3, Beta-3 adrenergic receptor. The experiment in a line: Agonist activity at human beta-3 adrenergic receptor expressed in CHO cells assessed as cAMP accumulation. The format is functional, cell-based. Put shortly: as §1
Target sequence in this assay (P13945 whole entry): as the sequence (P13945 whole entry, looked up) above
Data set [11] relates to Mus musculus. Briefly: Reduction of glucose level in db/db mouse serum at 0.1 mg/kg, po bid for 14 days. The format is functional. An outline of the steps: (§4)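 Male db/db mice, 60 days old at the start of dosing, 10 per group. Dosed by oral gavage twice daily for 14 days in 0.025 M methanesulfonic acid vehicle, with dosing solutions prepared fresh daily. Day 0 baseline taken from 10 exsanguinated mice. Mice were sacrificed on days 7 and 14, and serum glucose was measured on an automated chemistry analyzer against vehicle-treated mice.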

Data set [12] deals with Mus musculus. Briefly: Reduction of glucose level in db/db mouse serum at 1 mg/kg, po bid for 14 days. It counts as functional. An outline of the steps:
as §4

For data set [13], the system named is Mus musculus. Briefly: Reduction of glucose level in db/db mouse serum at 0.03 mg/kg, po bid for 14 days. The format is functional. Put shortly:
as §4

For data set [14], the system named is Mus musculus. Briefly: Reduction of glucose level in db/db mouse serum at 0.3 mg/kg, po bid for 14 days. It counts as functional. An outline of the steps:
as §4

Each structure is given as a SMILES string. Bounds are passed on as bounds.

`C[C@H](CNc1cccc(-c2sccc2C(=O)O)c1)NC[C@H](O)c1cccc(Cl)c1`: the Emax – broadly, the size of the effect at its maximum, as opposed to the concentration needed – was 9% in [1], < 7% in data set [3] and 85% in data set [4]. In addition, the values for the EC50 in data set [2], in data set [8] and in [10] were 794 nM, 1260 nM and 0.0631 nM, respectively. Further, in [5], the half-life (in general, how long it takes for the measured level to halve) was ≤ 1 h. Also, the clearance (as a rule, the volume of plasma or blood freed of the substance per unit of time) in [6] amounted to 5.3 mL/min/kg. In addition, the values for the Selectivity ratio in the data set filed under Homo sapiens [7] and in the data set listed under Homo sapiens [9] were 20000 and 13000, respectively.
For the molecule `C[C@H](CNc1ccc(-c2nc(C(=O)O)co2)cc1)NC[C@H](O)c1cccc(Cl)c1`, the values for the Emax in data set [1], in [3] and in data set [4] were 53%, 23% and 92%, respectively. For the same molecule, the EC50 – broadly, the concentration needed to bring the measured effect to its halfway point – in [2] was 100 nM; in data set [8], 12.6 nM; in data set [10], 15.8 nM. Moreover, the Selectivity ratio in the data set listed under Homo sapiens [7] was found to be 0.8; in the data set filed under Homo sapiens [9], 6.
Consider `C[C@H](CNc1ccc(-c2csc(C(=O)O)n2)cc1)NC[C@H](O)c1cccc(Cl)c1`, for which the figures for the Emax in [1], in data set [3] and in data set [4] were 63%, 19% and 100%, respectively. In addition, the EC50 in data set [2] was 50.1 nM; in data set [8] it was 12 nM; in [10], 1.58 nM. In addition, the Selectivity ratio in the data set filed under Homo sapiens [7] was 8; in the data set filed under Homo sapiens [9] it was 32.
Consider `C[C@H](CNc1ccc(CCC(=O)O)cc1)NC[C@H](O)c1cccc(Cl)c1`, for which the Selectivity ratio was 10 in the data set filed under Homo sapiens [7] and 16 in the data set filed under Homo sapiens [9].
`C[C@H](CNc1cccc(-c2csc(C(=O)O)n2)c1)NC[C@H](O)c1cccc(Cl)c1`: the Emax came out at 76% in data set [1], 20% in [3] and 97% in data set [4]. Besides, the EC50 in [2] was 100 nM; in data set [8], 100 nM; in data set [10], 2 nM. In addition, the Selectivity ratio in the data set filed under Homo sapiens [7] and in the data set filed under Homo sapiens [9] was 50 throughout.
Turning to `C[C@H](CNc1ccc(CC(=O)O)cc1)NC[C@H](O)c1cccc(Cl)c1`, the Selectivity ratio turned out to be 5 in the data set listed under Homo sapiens [7] and 3 in the data set filed under Homo sapiens [9].
With `O=C(O)c1ccoc1-c1cccc(NCCNC[C@H](O)c2cccc(Cl)c2)c1`, the Emax in [1] is < 5%; in data set [3], < 5%; in [4] it was 91%. The concentration giving a half-maximal response (EC50) in data set [2] is 2510 nM; in data set [8], 5010 nM; in data set [10], 7.94 nM. The Activity in the data set on Mus musculus [11] worked out at 255 mg/dL; with Mus musculus [12], 183 mg/dL; with Mus musculus [13] it was 376 mg/dL; in the data set on Mus musculus [14], 191 mg/dL. The half-life in data set [5] is 6.1 h. This molecule also came in with a clearance in data set [6] of 0.65 mL/min/kg. Besides, the Selectivity ratio in the data set filed under Homo sapiens [7] stood at 630; in the data set listed under Homo sapiens [9] it was 320.
Consider `C[C@H](CNc1ccc(-c2occc2C(=O)O)cc1)NC[C@H](O)c1cccc(Cl)c1`, for which the Emax in data set [1] came to 36%; in data set [3] it was 18%; in data set [4] it was 85%. Also, the EC50 in data set [2] was 79.4 nM; in data set [8], 20 nM; in data set [10], 0.316 nM. Moreover, in [5], the half-life was ≤ 1 h. In data set [6], this molecule registered a clearance of 5.3 mL/min/kg. The Selectivity ratio in the data set filed under Homo sapiens [7] worked out at 63; in the data set filed under Homo sapiens [9], 250.
On to `C[C@H](CNc1cccc(-c2occc2C(=O)O)c1)NC[C@H](O)c1cccc(Cl)c1`, for which the Emax was determined as 38% in data set [1], 14% in data set [3] and 87% in data set [4]. For the same molecule, the EC50 in data set [2] was 126 nM; in data set [8] it was 100 nM; in data set [10], 0.251 nM. Also, the half-life in data set [5] is ≤ 1 h. The molecule also yielded a clearance in data set [6] of 5.3 mL/min/kg. The Selectivity ratio worked out at 400 in the data set filed under Homo sapiens [7] and 500 in the data set listed under Homo sapiens [9].
`C[C@H](CNc1cccc(-c2ocnc2C(=O)O)c1)NC[C@H](O)c1cccc(Cl)c1`: the values for the Emax in [1], in data set [3] and in [4] were 49%, 14% and 102%, respectively. For the same molecule, the EC50 was 316 nM in data set [2], 398 nM in data set [8] and 3.98 nM in data set [10]. For the same molecule, the half-life in data set [5] was ≤ 1 h. The same molecule returned a clearance in [6] of 5.3 mL/min/kg. Also, the Selectivity ratio in the data set filed under Homo sapiens [7] is 100; in the data set filed under Homo sapiens [9] it was 79.
In the case of `C[C@H](CNc1ccc(-c2ocnc2C(=O)O)cc1)NC[C@H](O)c1cccc(Cl)c1`, the Emax in [1] turned out to be 55%; in [3], 24%; in [4], 90%. The EC50 is 398 nM in data set [2], 25.1 nM in data set [8] and 1.26 nM in [10]. Also, the half-life in data set [5] was ≤ 1 h. This molecule also returned a clearance in data set [6] of 5.3 mL/min/kg. Further, the Selectivity ratio is 20 in the data set listed under Homo sapiens [7] and 320 in the data set filed under Homo sapiens [9].
Take `O=C(O)c1ccsc1-c1cccc(NCCNC[C@H](O)c2cccc(Cl)c2)c1`: the values for the maximum response (Emax) in data set [1], in [3] and in data set [4] were < 5%, < 2% and 103%, respectively. The EC50 in data set [2] is 5010 nM; in data set [8], 3980 nM; in [10], 1.26 nM. This molecule showed a half-life in data set [5] of 1.6 h. In data set [6], this molecule displayed a clearance of 1.5 mL/min/kg. Further, the values for the Selectivity ratio in the data set filed under Homo sapiens [7] and in the data set listed under Homo sapiens [9] were 3200 and 4000, respectively.
For `C[C@H](CNc1ccc(-c2nc(C(=O)O)cs2)cc1)NC[C@H](O)c1cccc(Cl)c1`, the Emax worked out at 41% in data set [1], 21% in data set [3] and 100% in data set [4]. In addition, the EC50 in [2] is 50.1 nM; in [8], 20 nM; in data set [10], 6.31 nM. Further, the values for the Selectivity ratio in the data set filed under Homo sapiens [7] and in the data set listed under Homo sapiens [9] were 3 and 8, respectively.
In the case of `C[C@H](CNc1cccc(-c2nc(C(=O)O)co2)c1)NC[C@H](O)c1cccc(Cl)c1`, the results for the Emax in data set [1], in [3] and in [4] were 39%, 30% and 115%, respectively. In addition, the values for the EC50 in data set [2], in data set [8] and in [10] were 126 nM, 158 nM and 15.8 nM, respectively. The Selectivity ratio stood at 10 in the data set listed under Homo sapiens [7] and 8 in the data set filed under Homo sapiens [9].
Consider `C[C@H](CNc1cccc(-c2nc(C(=O)O)cs2)c1)NC[C@H](O)c1cccc(Cl)c1`, for which the Emax was determined as 48% in data set [1], 21% in data set [3] and 97% in data set [4]. Further, the values for the EC50 in data set [2], in data set [8] and in data set [10] were 158 nM, 79.4 nM and 0.794 nM, respectively. Moreover, the half-life in data set [5] was ≤ 1 h. In data set [6], this molecule showed a clearance of 5.3 mL/min/kg. Besides, the Selectivity ratio in the data set listed under Homo sapiens [7] is 100; in the data set listed under Homo sapiens [9] it was 200.
For the molecule `C[C@H](CNc1ccc(-c2sccc2C(=O)O)cc1)NC[C@H](O)c1cccc(Cl)c1`, the values for the Emax in data set [1], in data set [3] and in [4] were 19%, 14% and 96%, respectively. Moreover, the EC50 in data set [2] is 631 nM; in data set [8], 100 nM; in [10], 0.398 nM. Further, the Selectivity ratio was found to be 250 in the data set filed under Homo sapiens [7] and 1600 in the data set filed under Homo sapiens [9].
